From article PMC3008401 (The Journal of infectious diseases, 2010)
Counter-ions that a name gives are not always drawn. Like-named read-outs stand apart in the source and are kept apart here.

Tests used:
[1] = test system: genotype 1b replicon cells; settings: read-out: CC50 Measured by others (1b genotype); cited from earlier work
[2] = format: cell-based; settings: human
How it was run: (§1)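 Huh-7.5 cells electroporated with in vitro transcribed luciferase replicon RNA (genotype 1b Bart79I-luc for line 1; full-length genotype 2a FL-J6/JFH-5′C19Rluc2AUbi for line 2). Seeded at ~2–3×10^4 cells/well, medium changed at 24 h then daily, serial compound dilutions, 4 replicates. At 72 h: 10% alamarBlue, 2 h at 37°C, fluorescence read. Normalized to untreated or DMSO controls. Mean ± SD.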

[3] = test system: HCV J6-JFH (genotype 2a); format: cell-based, Hepatitis C virus; settings: SCH503034 alone at 2.5μM, 72hr
[4] = format: cell-based; settings: human; remark: listed apart in the source
How it was run: as §1

[5] = estimated from preclinical animal data; cited from earlier work

Structure (SMILES): CC(C)(C)OC(=O)N[C@H]1CCCCC/C=C\[C@@H]2C[C@@]2(C(=O)NS(=O)(=O)C2CC2)NC(=O)[C@@H]2C[C@@H](OC(=O)N3Cc4cccc(F)c4C3)CN2C1=O [ITMN-191]
- CC50 [1]: > 50 µM

Structure (SMILES): NC(=O)c1ncn([C@@H]2O[C@H](CO)[C@@H](O)[C@H]2O)n1 [Ribavirin]
- CC50 at 72 h [2]: > 100 µM

Structure (SMILES): CC(C)(C)NC(=O)N[C@H](C(=O)N1C[C@H]2[C@@H]([C@H]1C(=O)NC(CC1CCC1)C(=O)C(N)=O)C2(C)C)C(C)(C)C (stereo partly drawn) [SCH-503034, Boceprevir]
- decrease of viral replication [3]: ~ 1 log
- CC50 at 72 h [2]: > 100 µM
- CC50 at 72 h [4]: > 100 µM
- CC50 [1]: > 100 µM

Structure (SMILES): Clc1ccc(Cn2c(CN3CCCC3)nc3ccccc32)cc1 [clemizole, clemizole hydrochloride]
- CC50 at 72 h [2]: 35 ± 0.5 µM
- CC50 at 72 h [4]: 40 ± 5 µM
- no observed adverse events level (NOAEL) [5]: 100 mg/kg/day

Structure (SMILES): CNC(=O)c1c(-c2ccc(F)cc2)oc2cc(N(CCO)S(C)(=O)=O)c(C3CC3)cc12 [HCV-796]
- CC50 [1]: > 100 µM

Structure (SMILES): CC(C)[C@H](N)C(=O)O[C@@H]1[C@@H](CO)O[C@@H](n2ccc(N)nc2=O)[C@]1(C)O [NM-283, valopicitabine]
- CC50 [1]: > 100 µM

Structure (SMILES): CCC[C@H](NC(=O)[C@@H]1[C@H]2CCC[C@H]2CN1C(=O)[C@@H](NC(=O)[C@@H](NC(=O)c1cnccn1)C1CCCCC1)C(C)(C)C)C(=O)C(=O)NC1CC1 [VX-950, Telaprevir]
- CC50 [1]: 26.7 to 82 µM
